Arrestin-AP2 inh = human beta-arrestin and AP2 interaction inhibition. FITC-arrestin peptide / GST-AP2 beads, flow cytometry; AP2 beta2 appendage carries R879A mutation. inhibition, % at 10 µM. actives 0.31% (n = 340,000);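 active = inhibition above a set limit, near 3 SD of compounds lacking own fluorescence, cut at about 54% in these data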;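 note: plate controls were DMSO wells for no effect and 5 µM unlabelled arrestin peptide for full effect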
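Material – AP2 appendage R879A on GSH beads · Buffer or medium – PBS with 0.05% Tween 20 and 0.1% BSA · Probe or stimulus – fluorescein-tagged arrestin peptide at 50 nM final · Incubation – compound with beads 12 min RT, then probe 1 h RT · Detection – high-throughput flow cytometry of beads, ex 488, em 535 nm · Evaluation – percent response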
ADAM17 inh = inhibitors of human ADAM17; P78536; recombinant ADAM17, EDANS/DABCYL FRET peptide cleavage; inhibition, % at 6.95 µM; actives 0.83% (n = 370,000);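 active = inhibition above the mean of compounds lying between control limits plus 3 SD, set per campaign, cut at about 8.5% in these data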;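 note: 0% = DMSO-only wells as the low control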
Target sequence (P78536 215-824 limits assumed): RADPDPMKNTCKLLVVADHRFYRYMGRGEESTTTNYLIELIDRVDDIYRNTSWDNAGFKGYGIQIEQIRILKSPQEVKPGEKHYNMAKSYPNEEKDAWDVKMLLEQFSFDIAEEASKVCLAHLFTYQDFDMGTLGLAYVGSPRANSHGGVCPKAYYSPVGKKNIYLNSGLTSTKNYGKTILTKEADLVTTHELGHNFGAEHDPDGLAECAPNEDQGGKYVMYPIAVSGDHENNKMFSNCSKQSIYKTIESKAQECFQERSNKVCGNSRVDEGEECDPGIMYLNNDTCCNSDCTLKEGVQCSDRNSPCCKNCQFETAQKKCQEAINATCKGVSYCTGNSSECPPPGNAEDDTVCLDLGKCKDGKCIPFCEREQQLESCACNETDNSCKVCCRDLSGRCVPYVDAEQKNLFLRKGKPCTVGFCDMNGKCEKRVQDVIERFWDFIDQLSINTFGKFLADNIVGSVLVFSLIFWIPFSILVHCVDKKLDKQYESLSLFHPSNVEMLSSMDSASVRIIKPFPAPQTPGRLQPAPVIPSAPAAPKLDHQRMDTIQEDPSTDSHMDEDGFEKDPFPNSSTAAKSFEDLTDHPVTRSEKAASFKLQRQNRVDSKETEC
FAS TE block = FAS thioesterase (human) inhibition | P49327 | recombinant FAS-TE, OMFH fluorogenic substrate, fluorescence endpoint | inhibition, % at 15 µM | actives 0.67% (n = 360,000) | AID 602261;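 active = compounds whose normalised, plate-corrected inhibition of enzyme fluorescence in the single-dose primary screen is 50% or more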;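 note: 0% = DMSO with enzyme and 100% = substrate without enzyme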
CaV13 ICDI inh = Primary screen for inhibitors of IQ motif and Ca2+-dependent inactivation inhibitor domain binding in CACNA1D, Förster resonance energy transfer in living cells, … | HEK cells, CFP/YFP FRET ICDI-IQ, plate reader, 10 min; percent FRET-ratio fall versus neutral wells | inhibition, % at 12.3 µM | actives 0.098% (n = 340,000);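 active = mean replicate inhibition of at least 30% and at least 1% of replicates passing that level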;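 note: 0% = median of the neutral control wells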
ADAM10 inh = inhibits human ADAM10 | inhibition, % at 7 µM | recombinant ADAM10, EDANS/DABCYL FRET peptide cleavage, 3 h | actives 0.62% (n = 370,000) | O14672;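 active = inhibition above a per-campaign cutoff equal to the mean of compounds falling between control-based bounds plus 3 SD, cut at about 20% in these data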;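 note: 0% = DMSO wells while the 100% control is not disclosed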
CendR NRP1 mod = modulators of CendR peptide binding to human neuropilin-1; O14786; FAM-RPARPAR peptide binding to NRP-1, fluorescence polarization; inhibition, % at 25 µM; actives 0.85% (n = 360,000); AID 602438;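 active = inhibition or corrected inhibition above about 18%, plus a signal ratio from 0.5 to 1.5, limit read from the data, passing the limit was not always enough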
ADAM10 counter = inhibits human ADAM10 in ADAM17 exosite counter-screen; shares compounds with ADAM17 inh; recombinant ADAM10, EDANS/DABCYL FRET peptide cleavage, 3 h; inhibition, % at 6.95 µM; actives 47% (n = 2,900);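 active = mean inhibition over the triplicate runs exceeds the activity threshold set in the earlier primary screen, cut at about 20% in these data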;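 note: 0% = DMSO wells and 100% = marimastat wells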
ADAM17 confirm = human ADAM17 inhibition, confirmation; inhibition, % at 6.95 µM; recombinant ADAM17, EDANS/DABCYL QFRET peptide cleavage; actives 65% (n = 2,900); AID 743257; shares compounds with ADAM17 inh;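 active = mean inhibition across replicates above the hit cutoff set in the primary screen, cut at about 8.5% in these data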;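 note: 0% = DMSO wells and 100% = marimastat wells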
* hit, by the source's call; i = inactive; x = not tested or not shown. This is a sample that favours compounds with a hit; in the whole collection about 2.9% have one here.

SMILES | Arrestin-AP2 inh | ADAM17 inh | FAS TE block | CaV13 ICDI inh | ADAM10 inh | CendR NRP1 mod | ADAM10 counter | ADAM17 confirm
CCCC(=O)OC[C@H]1CN(C2CCCC2)S(=O)(=O)c2c(Oc3ccc(C(C)(C)C)cc3)cccc2O1 | x | -1 | x | -6 | -6 | x | x | x
O=c1[nH]n(-c2ccccc2Cl)c(=O)c2ccccc12 | -5 | 10* | -3 | -19 | -6 | 8 | 10 | 10*
CCN(c1ccc(OC)cc1)S(=O)(=O)c1nnc(NC(=O)C2CCCCC2)s1 | 1 | 10* | -2 | -7 | 5 | 6 | -2 | -1
CCc1ccc(C(C)NC(=O)/C(C#N)=C\c2cn[nH]c2-c2ccccc2)cc1 (centres undefined) | 4 | 11* | -63 | -7 | 17 | -7 | 35* | 17*
N#Cc1ccc(S(=O)(=O)NC(=O)[C@H]2O[C@@H](n3ccc(=O)[nH]c3=O)[C@H](O)[C@@H]2O)cc1 | x | 3 | x | -4 | -5 | x | x | x
Cc1cc(N2CCOCC2)nc(N2CCOCC2)n1 | -6 | 5 | -5 | -6 | 10 | 15 | x | x
CC1(C)C([N+](=O)[O-])C(c2ccccc2O)NC(c2ccccc2O)C1[N+](=O)[O-] (centres undefined) | -10 | 9.3* | 21 | 2 | 5 | -1 | 23* | 15*
C=CCC[C@@H](Cc1ccc(F)cc1)C(=O)OC[C@@H](Cc1c[nH]c2ccccc12)NC(=O)[C@@H](CC=C)CC(=O)N(CCO)Cc1ccccc1 | -6 | 9.5* | 23 | -2 | 7 | 3 | 37* | 21*
O=S(=O)(Cc1ccccc1)Nc1ccc(Br)cn1 | 13 | -6 | -3 | -5 | -14 | 10 | x | x
COc1ccc2c(C)c(CC(=O)N3CCN(C(=O)C4COc5ccccc5O4)CC3)c(=O)oc2c1 (centres undefined) | -3 | -454 | 5 | -7 | i | 3 | x | x
COCCCn1cc(CN2CC(N3CCSCC3)CS2(=O)=O)nn1 (centres undefined) | x | -5 | -6 | -3 | -6 | 14 | x | x
O=C(NCCOCC(F)(F)C(F)F)c1cc(F)c(F)cc1Cl | -6 | 8.7* | -3 | -6 | 9 | 15 | -7 | 1
O=C(C[C@H]1C[C@H](C(=O)N2CCOCC2)[C@@]2(CCC3CCCC3)c3[nH]c4cc(-c5ccco5)ccc4c3CCN2C1=O)NCc1ccco1 | 13 | -87 | 38 | -4 | -340 | -30 | x | x
O=C(CSc1nnc(NC(=O)c2cccc(F)c2)s1)NCc1ccco1 | -12 | 8.6* | -7 | -9 | 7 | -13 | -7 | -2
CCCOc1ccc(F)cc1-c1cc(C(=O)NCc2ccccc2OC)[nH]n1 | x | 0 | 15 | -4 | -6 | -12 | x | x
O=C1Nc2ccccc2C(=O)N(c2ccc3c(c2)OCCO3)C1C(=O)NC1CC1 (centres undefined) | x | -5 | x | -8 | -4 | 6 | x | x
COC(=O)[C@H](C(C)C)N1CCc2nnn(Cc3ccccc3)c2-c2cc(F)ccc2S1(=O)=O | x | 2 | x | x | 1 | x | x | x
Cc1ccc(S(=O)(=O)Nc2cccc3c2O[C@H](CN(C)Cc2ccc(-c4ccccc4)cc2)[C@@H](C)CN([C@H](C)CO)C3=O)cc1 | 21 | 13* | 47 | -6 | 24* | -12 | 44* | 24*
CC1CN(S(=O)(=O)c2ccc(NC(=O)c3cc(-c4ccccc4O)n[nH]3)cc2)CC(C)O1 (centres undefined) | 6 | 12* | 8 | -4 | 24* | -18 | 18 | 14*
Cc1cnc(C)c(Nc2nc(C(N)Cc3ccc(C(F)(F)F)cc3)cs2)n1 (centres undefined) | x | -10 | -1 | -6 | -42 | -4 | x | x
Cc1sc(NC(=O)Cc2ccc3c(c2)OCO3)nc1-c1ccc2c(c1)CCN2C(=O)c1ccc(F)cc1 | 37 | 2 | 15 | -8 | 6 | -10 | x | x
Cn1c(=O)c(Nc2ccc(O)cc2)c2c3c(cccc31)C(=O)c1ccccc1-2 | 13 | 9.2* | 18 | -7 | 17 | 81* | 19 | 15*
CCN(CC(=O)NCc1cccs1)C(=O)c1cccc(S(=O)(=O)N(CC)c2ccccc2)c1 | 13 | 1 | 6 | -5 | -3 | 7 | x | x
CCOC(=O)[C@]12CCCC=C1N(Cc1cccc3ccccc13)C(=O)[C@H](CC(=O)NCCc1ccccc1OC)C2 | x | 9.7* | 21 | -5 | 11 | -9 | 24* | 17*
CCCC(=O)Nc1nc2ccc(OC)cc2s1 | 6 | 1 | -3 | -7 | 3 | 5 | x | x
SMILES | Arrestin-AP2 inh | ADAM17 inh | FAS TE block | CaV13 ICDI inh | ADAM10 inh | CendR NRP1 mod | ADAM10 counter | ADAM17 confirm
Cc1[nH]c2ccccc2c1CC(=O)Nc1ccc(Nc2cccnc2)c(Br)c1 | x | 0 | x | x | 2 | x | x | x
Cc1ccc(CNC(=O)C(=O)NCCC2CCCCN2S(=O)(=O)c2ccc(C)cc2)cc1 (centres undefined) | -20 | 13* | 25 | -6 | 19 | 10 | 6 | 2
Cc1cccc(NC(=O)c2cc([N+](=O)[O-])ccc2Cl)c1O | -2 | 0 | 47 | -4 | 1 | 6 | x | x
C=CCC[C@@H](Cc1ccc(F)cc1)C(=O)OC[C@@H](NC(=O)[C@@H](CC=C)CC(=O)N[C@H](CO)Cc1ccccc1)C(C)(C)C | 16 | 9.6* | 10 | -5 | 18 | 5 | 35* | 18*
O=C(OCc1cnc(Cl)s1)c1cccc(Cl)c1Cl | -32 | 9.0* | 16 | x | 7 | 1 | 19 | 12*
CCN(CC)C(=O)CC[C@H]1CC[C@]2(CCCN(Cc3nccs3)C2)O1 | x | -5 | x | x | -13 | x | x | x
O=C1c2cccc3c([N+](=O)[O-])ccc(c23)C(=O)N1c1ccccn1 | 21 | -4 | -198 | -16 | -6 | 15 | x | x
COc1ccc(-c2c(-c3ccc(OCC(=O)NN)cc3O)n[nH]c2C(F)(F)F)cc1 | -7 | 12* | 3 | -5 | 19 | 8 | 10 | 8
CC1CC(C)CN(C(=O)COC(=O)COc2ccccc2C#N)C1 (centres undefined) | 20 | 9.7* | -6 | -2 | 4 | 3 | 22* | 11*
COc1cc(NC(=S)NCCC(c2ccccc2)c2ccccc2)c(OC)cc1Cl | 4 | 9.7* | 30 | -5 | 9 | 2 | 25* | 14*
COc1cccc(NC(=O)CSc2nncn2N)c1 | 1 | 9.7* | -10 | x | 11 | -14 | 9 | 9
O=C1NC[C@H](CCCCN2C[C@H](Cc3ccccc3)N(Cc3ccccc3)C(=O)C2=O)N(CCC2CCCCC2)C1=O | x | -3 | 13 | -5 | 2 | -1 | x | x
